From paper PMC6689428 (Biochimica et biophysica acta. Biomembranes, 2019)

Assays:
S. aureus USA300 [1] = experiment: Membrane depolarization, DiBAC4; format: cell-based, Staphylococcus aureus; settings: S. aureus USA300, treated at 12.5 μM, DiBAC4(3) fluorescence; Triton X-100 (0.1%) positive control
[2] = tested on: S. aureus USA300 biofilms; experiment: Disruption of 24 h established biofilms, XTT; format: cell-based, Staphylococcus aureus; settings: 24 h preformed S. aureus USA300 biofilms, 24 h treatment in TSB
Method in brief: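 Exponential-phase TSB culture at 10^5 CFU/mL grew 24 h at 37°C to form biofilms. Plankton was removed with a PBS wash. Biofilms took 10× peptide diluted in fresh TSB for 24 h at 37°C, were washed, then got XTT in TSB for 2 h at 37°C. A450 was blanked on media plus XTT. Growth was expressed as % of untreated biofilm wells.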

S. aureus USA300 [3] = experiment: Membrane permeation, propidium iodide; format: cell-based, Staphylococcus aureus; settings: S. aureus USA300, peptides at 3.12 μM, 10 mM PBS, 37°C, read for 2 h
Method in brief: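 Cells were suspended in 10 mM PBS at final OD600 ~0.1 with propidium iodide and serially diluted 10× peptide. They were held at 37°C shaking at 100 rpm. Fluorescence (ex 584/em 620 nm) was read every 5 min for 2 h. Plots used averages of duplicate experiments.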

E. coli ML-35p = experiment: Outer and inner membrane permeabilization; format: cell-based, Escherichia coli; settings: peptides at 6.25 μM, absorbance for 40 min
Method in brief: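 Cells came from a single colony grown overnight in TSB at 37°C and were washed three times in PBS. They were diluted to ~10^6 CFU/mL in PBS containing 0.3 mg/mL TSB. Peptide was 0 to 12.5 μM, with 30 μM nitrocefin or 2.5 mM ONPG per well. Absorbance at 490 and 420 nm was followed for 40 min at 37°C.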

[4] = tested on: E. coli ATCC 25922 biofilms; experiment: Disruption of 24 h established biofilms, XTT; format: cell-based, Escherichia coli; settings: 24 h preformed E. coli ATCC 25922 biofilms
S. aureus USA300 [5] = settings: ref [10]; cited from earlier work
E. coli = settings: ref [50], [10]; cited from earlier work

Compound: CCCCCCCCCC(=O)N[C@@H](Cc1c[nH]c2ccccc12)C(=O)N[C@H](CC(N)=O)C(=O)N[C@@H](CC(=O)O)C(=O)N[C@@H]1C(=O)NCC(=O)N[C@@H](CCCN)C(=O)N[C@@H](CC(=O)O)C(=O)N[C@H](C)C(=O)N[C@@H](CC(=O)O)C(=O)NCC(=O)N[C@H](CO)C(=O)N[C@@H]([C@H](C)CC(=O)O)C(=O)N[C@@H](CC(=O)c2ccccc2N)C(=O)O[C@@H]1C [daptomycin]
- Membrane depolarization (S. aureus USA300 [1]): very weak
- Concentration that essentially eliminated biofilms [2]: 6.25 µM

Compound: NC[C@H]1O[C@H](O[C@H]2[C@H](O)[C@@H](O[C@H]3O[C@H](CO)[C@@H](O)[C@H](N)[C@H]3O)[C@H](N)C[C@@H]2N)[C@H](N)C[C@@H]1O [tobramycin]
- Membrane permeation (propidium iodide fluorescence) (S. aureus USA300 [3]): unable to damage bacterial membranes

Compound: CN[C@H](CC(C)C)C(=O)N[C@H]1C(=O)N[C@@H](CC(N)=O)C(=O)N[C@H]2C(=O)N[C@H]3C(=O)N[C@H](C(=O)N[C@H](C(=O)O)c4cc(O)cc(O)c4-c4cc3ccc4O)[C@H](O)c3ccc(c(Cl)c3)Oc3cc2cc(c3O[C@@H]2O[C@H](CO)[C@@H](O)[C@H](O)[C@H]2O[C@H]2C[C@](C)(N)[C@H](O)[C@H](C)O2)Oc2ccc(cc2Cl)[C@H]1O [vancomycin]
- Outer membrane permeation (β-lactamase, nitrocefin) (E. coli ML-35p): unable to

Compound: CO[C@H]1/C=C/O[C@@]2(C)Oc3c(C)c(O)c4c(O)c(cc(O)c4c3C2=O)NC(=O)/C(C)=C\C=C\[C@H](C)[C@H](O)[C@@H](C)[C@@H](O)[C@@H](C)[C@H](OC(C)=O)[C@@H]1C [rifamycin]
- Antibiofilm effect [4]: ineffective

Compound: GFKRlVQRlKDFlRKLV-amide [GF-17d3]
- Activity against S. aureus USA300 (S. aureus USA300 [5]): not active
- Activity against E. coli in the presence of chymotrypsin (E. coli): active
